Experimental data pooled from the literature.
Compare with care: the assays were run in different laboratories.

For O=C(O)c1ccc(-n2nc(-c3ccccc3O)nc2-c2ccccc2O)cc1, the logD was 0.9 (shake flask; PBS; pH 7.4).
For COC(=O)[C@H](Cc1c[nH]cn1)NC(=O)CN(CCCc1ccccc1)CC(=O)O, the logD was -0.78 (shake flask; PBS; 2 h, pH 7.4).
The logD of CCCc1cc2c(N3CCn4c(nnc4C(F)(F)F)C3)nc(OCC[18F])nc2s1 is reported as 2.06 (shake flask; aqueous buffer; pH 7.4).
For CN1CCN(c2ccc3nc(-c4ccc5nc(-c6ccc(OCCCC(=O)Nc7ccc(CC(CN(CCN(CC(=O)O)CC(=O)O)CC(=O)O)N(CC(=O)O)CC(=O)O)cc7)cc6)[nH]c5c4)[nH]c3c2)CC1 (stereo not shown), the logD was -0.5 (shake flask; PBS; pH 7.4).
The logD of O=C(O)CN(CCCc1ccccc1)CC(=O)N[C@H](CO)Cc1c[nH]cn1 is reported as -1.3 (shake flask; PBS; 2 h, pH 7.4).
For Cc1c(C(=O)N[C@@H]2CCCC[C@@H]2N(C)C)nc(-c2ccc(Cl)cc2Cl)n1-c1ccc(OS(=O)(=O)CCC(F)(F)F)cc1 (relative stereo), the logD was 3.8 (shake flask; aqueous buffer; pH 7.4).
For C[C@]1(C(=O)O)CSC(c2ccc(OCCCC(=O)O)cc2O)=N1, the logD was -2.21 (shake flask; aqueous buffer; pH 7.4).
The logD of CN1CCN(c2ccc3nc(-c4ccc5nc(-c6ccc(OCCCCNC(=O)[C@H](N)CS)cc6)[nH]c5c4)[nH]c3c2)CC1 is reported as 2 (shake flask; PBS; pH 7.4).
COC(=O)[C@H](Cc1c[nH]cn1)NC(=O)CN(CC(=O)O)Cc1ccccc1 gave a logD of -2.05 (shake flask; PBS; 2 h, pH 7.4).
Cc1c(C(=O)Nc2ccc(C(F)(F)F)nc2)nc(-c2ccc(Cl)cc2Cl)n1-c1ccc(OS(=O)(=O)CCC(F)(F)F)cc1 gave a logD of > 4.9 (shake flask; aqueous buffer; pH 7.4).
The logD of CCCCc1nc2c(N)nc3ccccc3c2n1Cc1ccc(N)cc1 is reported as 2.6 (shake flask; PBS; pH 7.4).
CC(C)CN(C[C@@H](O)[C@H](Cc1ccccc1)NC(=O)O[C@H]1CO[C@H]2OCC[C@H]21)S(=O)(=O)c1ccc(N)cc1 gave a logD of 2.8 (shake flask; PBS; pH 5).
COC(=O)CN(CC(=O)N[C@@H](Cc1c[nH]cn1)C(=O)OC)Cc1ccccc1 has a logD of 0.82 (shake flask; PBS; 2 h, pH 7.4).
For O=C(O)C1=Cc2cc3ccc(cc4nc(cc5c(-c6ccccc6)c(C(=O)O)c(c(C(=O)O)c1n2)n5C(=O)O)C=C4)[nH]3, the logD was 0.0277 (shake flask; aqueous buffer; pH 9).
For Cc1c(C(=O)NN2CCCCC2)nc(-c2ccc(Cl)cc2Cl)n1-c1ccc(OS(=O)(=O)CCC(C)(C)C)cc1, the logD was > 5.8 (shake flask; aqueous buffer; pH 7.4).
CN1C(C(=O)Nc2ccccn2)=C(O)c2ccccc2S1(=O)=O has a logD of -0.31 (shake flask; aqueous buffer; 48 h, pH 7.4).
The logD of Cc1c(C(=O)N[C@@H]2CCCC[C@H]2O)nc(-c2ccc(Cl)cc2Cl)n1-c1ccc(OS(=O)(=O)CCC(F)(F)F)cc1 (relative stereo) is reported as > 4.4 (shake flask; aqueous buffer; pH 7.4).
COc1ccn2c(Nc3ccccc3F)c(-c3ccncn3)nc2c1 has a logD of 2.5 (pH 7.4).
For Cc1c(C(=O)NN2CCCCC2)nc(-c2ccc(Cl)cc2Cl)n1-c1ccc(OCCC(F)(F)F)cc1, the logD was 5.4 (shake flask; aqueous buffer; pH 7.4).
For CCC1=C(C)C2=NC1=Cc1c(C)c(CC)c3[n]1[Fe][n]1c(c(C)c(CCC(=O)O)c1=CC1=NC(=C3)C(C)=C1CCC(=O)O)=C2, the logD was 0.552 (shake flask; aqueous buffer; pH 9).
With N#CCc1ccccc1C#Cc1ccc(CCC(=O)O)c(F)c1 the logD was 1.41 (shake flask; PBS; pH 7.4).
O=C(C1CCN(c2nnnn2-c2ccccc2)CC1)N1CCCc2c(Cl)cccc21 has a logD of 3.6 (shake flask; PBS; pH 7.4).
Cc1c(C(=O)NN2CCCCC2)nc(-c2ccc(Cl)cc2Cl)n1-c1ccc(OS(=O)(=O)CCCC(F)(F)F)cc1 has a logD of 5.3 (shake flask; aqueous buffer; pH 7.4).
For CNC(=O)[C@H](Cc1c[nH]cn1)NC(=O)CN(CCCc1ccccc1)CC(=O)OC, the logD was 1.07 (shake flask; PBS; 2 h, pH 7.4).
The logD of Cc1c(C(=O)N[C@H]2CCCC[C@H]2N)nc(-c2ccc(Cl)cc2Cl)n1-c1ccc(OS(=O)(=O)CCC(F)(F)F)cc1 (racemic) is reported as 3.35 (shake flask; aqueous buffer; pH 7.4).
The logD of C[C@]1(C(=O)O)CSC(c2ccc(OCC(=O)O)cc2O)=N1 is reported as -1.98 (shake flask; aqueous buffer; pH 7.4).
Cc1c(C(=O)NN2CCCCC2)nc(-c2ccc(Cl)cc2Cl)n1-c1ccc(OS(=O)(=O)CCCF)cc1 has a logD of 4.15 (shake flask; aqueous buffer; pH 7.4).
With C[C@]1(C(=O)O)CSC(c2ccc(OCCCCCCO)cc2O)=N1 the logD was 0.21 (shake flask; aqueous buffer; pH 7.4).
